Reference: ChEMBL document CHEMBL3763095, “Naphtho[1',2':4,5]imidazo[1,2-a]pyridine-5,6-diones: Synthesis, enzymatic reduction and cytotoxic activity” (Bioorg Med Chem Lett, 2016)
Converted amounts (≈) assume the structure as drawn.

Legend:
A549 [1] = experiment: Cytotoxicity against human A549 cells expressing NQO1 assessed as cell viability after 24 hrs by MTT assay; type: functional; conditions: A549, 24 h, read-out: LC50 (the source's name)
Method in brief: (§1)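 Cells exposed to the quinones for 24 h, then survival read by MTT assay. Viability expressed as percent of solvent-treated control cells. LC50 (concentration causing 50% lethal effect) obtained from logistic dose-response curves.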

MCF7 [2] = experiment: Cytotoxicity against human MCF7 cells expressing NQO1 assessed as cell viability after 24 hrs by MTT assay; type: functional; conditions: MCF7, 24 h, read-out: LC50 (the source's name); method in brief: as §1
[3] = Cytotoxicity against NQO1-deficient human HL60 cells assessed as cell viability after 24 hrs by MTT assay; type: cell-based, HL-60; conditions: read-out: LC50; method in brief: as §1
A549 [4] = experiment: Ratio of LC50 for human A549 cells expressing NQO1 in presence of NQO1 inhibitor dicoumarol to LC50 for human A549 cells expressing NQO1 in absence of NQO1 inhibitor dicoumarol; type: functional
MCF7 [5] = experiment: Ratio of LC50 for human MCF7 cells expressing NQO1 in presence of NQO1 inhibitor dicoumarol to LC50 for human A549 cells expressing NQO1 in absence of NQO1 inhibitor dicoumarol; type: functional
Staphylococcus aureus = experiment: Antibacterial activity against Staphylococcus aureus ATCC 25923 after 16 hrs by two-fold microdillution method; type: functional; conditions: ATCC 25923, 16 h

Structure (SMILES) | CC50 (A549 [1]) | CC50 (MCF7 [2]) | CC50 at 24 h [3] | RatioLC50 (A549 [4]) | RatioLC50 (MCF7 [5]) | MIC (Staphylococcus aureus)
O=C1C(=O)c2c(nc3ccccn23)-c2ccc([N+](=O)[O-])cc21 | 120 nM | 280 nM | > 15000 nM | 3.3 | 3.6 | 
O=C1C(=O)c2c(nc3ccc(Br)cn23)-c2ccccc21 | 3930 nM | 1390 nM | > 15000 nM |  |  | 6.1 µM (≈ 2 µg/mL)
O=C1C(=O)c2c(nc3ccc(C(F)(F)F)cn23)-c2ccccc21 | 900 nM | 3780 nM | > 15000 nM |  |  | 6.3 µM (≈ 1.99 µg/mL)
O=C1C(=O)c2c(nc3ccc(F)cn23)-c2ccccc21 | 2030 nM | 1320 nM | 13000 nM |  |  | 15 µM (≈ 3.99 µg/mL)
O=C1C(=O)c2c(nc3ncccn23)-c2ccccc21 | 1600 nM | 800 nM | > 15000 nM |  |  | 8 µM (≈ 1.99 µg/mL)
O=C1C(=O)c2c(nc3ccc([N+](=O)[O-])cn23)-c2ccccc21 | 2300 nM | 1700 nM | > 15000 nM |  |  | 
O=C1C(=O)c2c(nc3ccccn23)-c2ccccc21 | 670 nM | 510 nM | > 15000 nM | 3.1 | 2.3 | 16.1 µM (≈ 4 µg/mL)
Cc1ccn2c3c(nc2c1)-c1ccccc1C(=O)C3=O | 1500 nM | 1250 nM | > 15000 nM |  |  | 15.2 µM (≈ 3.99 µg/mL)
Cc1cccn2c3c(nc12)-c1ccccc1C(=O)C3=O | 3400 nM | 1700 nM | > 15000 nM |  |  | 15.2 µM (≈ 3.99 µg/mL)
Cc1ccc2nc3c(n2c1)C(=O)C(=O)c1ccccc1-3 | 8340 nM | 3940 nM | > 15000 nM |  |  | 15.2 µM (≈ 3.99 µg/mL)
O=C1C(=O)c2c(nc3ccc4ccccc4n23)-c2ccccc21 | > 15000 nM | > 15000 nM | > 15000 nM |  |  | 
O=C1C(=O)c2c(nc3ccc(Cl)cn23)-c2ccccc21 | 2060 nM | 3410 nM | 10000 nM |  |  | 7 µM (≈ 1.98 µg/mL)
COc1ccc2nc3c(n2c1)C(=O)C(=O)c1ccccc1-3 | 3350 nM | 2100 nM | > 15000 nM |  |  | 14.3 µM (≈ 3.98 µg/mL)
CC1(C)S[C@@H]2[C@H](NC(=O)[C@H](N)c3ccc(O)cc3)C(=O)N2[C@H]1C(=O)O [AMOXICILLIN] |  |  |  |  |  | 0.3 µM (≈ 0.11 µg/mL)
COc1cccc2c1C(=O)c1c(O)c3c(c(O)c1C2=O)C[C@@](O)(C(=O)CO)C[C@@H]3O[C@H]1C[C@H](N)[C@H](O)[C@H](C)O1 [DOXORUBICIN] | 1170 nM | 1560 nM | 370 nM |  |  | 
CN[C@@H]1[C@H](O[C@H]2[C@H](O[C@H]3[C@H](O)[C@@H](O)[C@H](N=C(N)N)[C@@H](O)[C@@H]3N=C(N)N)O[C@@H](C)[C@]2(O)C=O)O[C@@H](CO)[C@H](O)[C@H]1O [STREPTOMYCIN] |  |  |  |  |  | 5.4 µM (≈ 3.14 µg/mL)
